18 compounds from ChEMBL document CHEMBL1122131, “1,1,2-triphenylbut-1-enes: relationship between structure, estradiol receptor affinity, and mammary tumor inhibiting properties” (1982) can be followed below.

The target in assay [1] is Estrogen receptor (Bos taurus) (UniProt Q9XSB5+P49884). The assay can be described thus: Binding affinity against Estrogen receptor in calf-uterine cytosol relative to 17-beta-estradiol using [3H]estradiol. The assay is classed as protein assay. An outline of the steps: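 Calf uterine cytosol was incubated with [3H]estradiol and six concentrations of unlabeled competitor at 4 °C for 16 h. Incubation was stopped with dextran-coated charcoal; after centrifugation, supernatant radioactivity was counted. The concentrations of estradiol and of test compound giving 50% displacement were read from a semilog plot. Relative binding affinity = [E2]/[I] × 100.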

The test system of assay [2] is Mus musculus. The assay can be described thus: Anti-neoplastic effect in estrogen and progesterone receptor positive hormone-dependent postmenopausal human mammary carcinoma bearing mice at 2.5 mg/kg/day. Type of assay: functional. An outline of the steps:
(§1)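 Human ER- and PR-positive, hormone-dependent postmenopausal mammary carcinoma, serially transplanted in NMRI nu/nu mice (castrated females or males, about 25 g, 6–7 weeks old, 10–12 per group). Drug given sc in olive oil 6 times/week; controls received vehicle for 4–6 weeks. Two tumor diameters measured weekly. Size is relative to treatment start (=1), averaged after 4 weeks. Compared with controls at α ≤ 0.05.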

Assay [3] deals with Mus musculus. The experiment in a line: Anti-neoplastic effect in estrogen and progesterone receptor positive hormone-dependent postmenopausal human mammary carcinoma bearing mice at 3.4 mg/kg/day. The assay is classed as functional. In outline:
as §1

Assay [4] deals with Rattus norvegicus. The experiment in a line: Percent change in tumor area in DMBA-induced hormone-dependent mammary carcinoma bearing rats at 0.85 mg/kg/day. Type of assay: functional. In outline:
(§2)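 Female Sprague-Dawley rats received one 20 mg DMBA dose by gastric intubation at age 50 days. About 4 weeks later, rats with at least one tumor over 140 mm² were grouped in tens. Drug given sc in olive oil 6 times/week. Read-outs were tumors classed as complete remission, partial remission, no change or progression, plus % change in tumor area and in body weight.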

Assay [5] relates to Rattus norvegicus. The experiment in a line: Percent change in tumor area in DMBA-induced hormone-dependent mammary carcinoma bearing rats at 1.71 mg/kg/day. The assay is classed as functional. An outline of the steps: as §2
Assay [6] relates to Rattus norvegicus. The experiment in a line: Percent change in tumor area in DMBA-induced hormone-dependent mammary carcinoma bearing rats at 6.83 mg/kg/day. Type of assay: functional. An outline of the steps:
as §2

For assay [7], the system named is Rattus norvegicus. The experiment in a line: Percent complete remission in DMBA-induced hormone-dependent mammary carcinoma bearing rats at 6.83 mg/kg/day. Type of assay: functional. In outline:
as §2

Assay [8] relates to Rattus norvegicus. The experiment in a line: Percent complete remission in DMBA-induced hormone-dependent mammary carcinoma bearing rats at 1.71 mg/kg/day. Type of assay: functional. In outline: as §2
Assay [9] deals with Rattus norvegicus. The assay can be described thus: Percent change in body weight in DMBA-induced hormone-dependent mammary carcinoma bearing rats at 0.85 mg/kg/day. The assay is classed as functional. An outline of the steps:
as §2

The test system of assay [10] is Rattus norvegicus. The experiment in a line: Percent change in body weight in DMBA-induced hormone-dependent mammary carcinoma bearing rats at 1.71 mg/kg/day. The assay is classed as functional. In outline:
as §2

Assay [11] deals with Rattus norvegicus. The experiment in a line: Percent change in body weight in DMBA-induced hormone-dependent mammary carcinoma bearing rats at 6.83 mg/kg/day. Type of assay: functional. In outline:
as §2

For assay [12], the system named is Rattus norvegicus. The experiment in a line: Percent tumor progression in DMBA-induced hormone-dependent mammary carcinoma bearing rats at 6.83 mg/kg/day. The assay is classed as functional. In outline:
as §2

For assay [13], the system named is Rattus norvegicus. The experiment in a line: Percent tumor progression in DMBA-induced hormone-dependent mammary carcinoma bearing rats at 1.71 mg/kg/day. Type of assay: functional. In outline:
as §2

Assay [14] deals with Rattus norvegicus. The experiment in a line: Percent partial remission in DMBA-induced hormone-dependent mammary carcinoma bearing rats at 6.83 mg/kg/day. Type of assay: functional. An outline of the steps: as §2
Assay [15] concerns Rattus norvegicus. The experiment in a line: Percent partial remission in DMBA-induced hormone-dependent mammary carcinoma bearing rats at 1.71 mg/kg/day. The assay is classed as functional. In outline: as §2
The test system of assay [16] is Rattus norvegicus. The experiment in a line: Percent tumor progression in DMBA-induced hormone-dependent mammary carcinoma bearing rats at 0.85 mg/kg/day. Type of assay: functional. An outline of the steps:
as §2

Assay [17] concerns Rattus norvegicus. The assay can be described thus: Percent complete remission in DMBA-induced hormone-dependent mammary carcinoma bearing rats at 0.85 mg/kg/day. The assay is classed as functional. An outline of the steps:
as §2

Assay [18] concerns Rattus norvegicus. The experiment in a line: Percent unchanged tumor size in DMBA-induced hormone-dependent mammary carcinoma bearing rats at 1.71 mg/kg/day. Type of assay: functional. In outline:
as §2

Assay [19] deals with Rattus norvegicus. The assay can be described thus: Percent unchanged tumor size in DMBA-induced hormone-dependent mammary carcinoma bearing rats at 0.85 mg/kg/day. The assay is classed as functional. In outline:
as §2

Assay [20] has as its system Rattus norvegicus. The experiment in a line: Percent unchanged tumor size in DMBA-induced hormone-dependent mammary carcinoma bearing rats at 6.83 mg/kg/day. The assay is classed as functional. In outline: as §2
Assay [21] concerns Rattus norvegicus. The assay can be described thus: Percent partial remission in DMBA-induced hormone-dependent mammary carcinoma bearing rats at 0.85 mg/kg/day. Type of assay: functional. An outline of the steps:
as §2

Assay [22] relates to Mus musculus. The assay can be described thus: Anti-neoplastic effect in estrogen and progesterone receptor positive hormone-dependent postmenopausal human mammary carcinoma bearing mice at 3 mg/kg/day. The assay is classed as functional. An outline of the steps:
as §1

The subject of assay [23] is Mus musculus. The assay can be described thus: Anti-neoplastic effect in estrogen and progesterone receptor positive hormone-dependent postmenopausal human mammary carcinoma bearing mice at 2.2 mg/kg/day. The assay is classed as functional. An outline of the steps: as §1

As for `CCC(=C(c1ccccc1)c1ccccc1)c1cccc(OC(C)=O)c1`, the RBA in assay [1] turned out to be 1.5%. In addition, the Tumor size in assay [2] turned out to be 1.04.

Take `CC/C(=C(\c1ccccc1)c1cccc(OC(C)=O)c1)c1ccccc1`: the RBA in assay [1] stood at 0.3%. For the same compound, the Tumor size in assay [2] was 2.41.

With `CCC(=C(c1ccccc1)c1ccccc1)c1ccc(OC(C)=O)cc1`, the RBA in [1] stood at 3.8%. Moreover, in assay [2], the Tumor size was determined as 1.12.

In [1], `CCC(=C(c1cccc(OC(C)=O)c1)c1cccc(OC(C)=O)c1)c1cccc(OC(C)=O)c1` showed an RBA of 1.5%. Besides, the Tumor size in assay [3] turned out to be 2.12. Also, the Change in assay [4] was 102%; in assay [5], 78%; in assay [6], 54%; in assay [7], 5%; in [8], 3%; in assay [9], 5.2%. Also, the Change in assay [10] was found to be 3.2%; in [11], 3.6%. In addition, the Tumors in assay [12] came to 35%; in assay [13], 44%; in [14], 30%; in assay [15] it was 16%; in assay [16], 40%; in assay [17], 2%. For the same compound, the Tumors in [18] worked out at 37%; in assay [19] it was 44%; in [20] it was 30%; in assay [21] it was 14%.

As for `CC/C(=C(\c1ccc(OC(C)=O)cc1)c1cccc(OC(C)=O)c1)c1ccc(OC(C)=O)cc1`, the RBA in assay [1] amounted to 3%. The compound further showed a Tumor size in assay [3] of 2.04.

Consider `CC/C(=C(/c1ccccc1)c1ccc(OC(C)=O)cc1)c1ccc(OC(C)=O)cc1`, for which, in assay [1], the RBA came to 5.9%. In addition, the Tumor size in assay [22] is reported as 0.83.

On to `CCC(=C(c1cccc(OC(C)=O)c1)c1cccc(OC(C)=O)c1)c1ccccc1`, for which, in [1], the RBA stood at 1.2%. Besides, in assay [22], the Tumor size was found to be 2.4.

For `CCC(=C(c1ccc(OC(C)=O)cc1)c1ccc(OC(C)=O)cc1)c1ccc(OC(C)=O)cc1`, in assay [1], the RBA is 4.2%. Further, the Tumor size in assay [3] worked out at 1.52.

Turning to `CCC(=C(c1ccc(OC(C)=O)cc1)c1ccc(OC(C)=O)cc1)c1ccccc1`, the RBA in assay [1] worked out at 6.8%. Moreover, the Tumor size in assay [22] turned out to be 0.81.

For `CC/C(=C(\c1ccc(OC(C)=O)cc1)c1cccc(OC(C)=O)c1)c1cccc(OC(C)=O)c1`, the RBA in [1] came out at 2.7%. Further, the Tumor size in assay [3] was determined as 1.69.

In turn, `CC/C(=C(\c1ccccc1)c1ccc(OC(C)=O)cc1)c1ccc(OC(C)=O)cc1` gave an RBA in [1] of 1%. Moreover, in assay [22], the Tumor size came out at 1.39.

Take `CC/C(=C(/c1ccccc1)c1cccc(OC(C)=O)c1)c1cccc(OC(C)=O)c1`: in assay [1], the RBA came out at 1.1%. Further, the Tumor size in assay [22] is 1.35.

Take `CC/C(=C(/c1ccccc1)c1cccc(OC(C)=O)c1)c1ccccc1`: the RBA in assay [1] is 0.7%. For the same compound, the Tumor size in [2] is 2.12.

On to `CC/C(=C(/c1ccc(OC(C)=O)cc1)c1cccc(OC(C)=O)c1)c1cccc(OC(C)=O)c1`, for which, in [1], the RBA stood at 1.8%. In addition, in assay [3], the Tumor size came to 2.44.

On to `CC/C(=C(/c1ccccc1)c1ccc(OC(C)=O)cc1)c1ccccc1`, for which the RBA in assay [1] worked out at 5.7%. In assay [2], this compound showed a Tumor size of 1.24.

In the case of `CCC(=C(c1ccccc1)c1ccccc1)c1ccccc1`, in assay [1], the RBA worked out at 0.8%. The Tumor size in assay [23] amounted to 1.61.

For the compound `CC/C(=C(\c1ccccc1)c1cccc(OC(C)=O)c1)c1cccc(OC(C)=O)c1`, the RBA in [1] is 0.2%. In assay [22], this compound showed a Tumor size of 2.36.

`CC/C(=C(\c1ccccc1)c1ccc(OC(C)=O)cc1)c1ccccc1` came in with an RBA in assay [1] of 2%. The Tumor size in [2] came to 1.3.
